Assay results reported in ChEMBL document CHEMBL2346664, “Synthesis, characterization and in vitro anticancer evaluation of novel 1,2,4-triazolin-3-one derivatives” (2013).

Columns and labels:
Type in all cases: functional
[1] = test system: NCI-H522; assay: Growth inhibition of human NCI-H522 cells assessed as cell growth at 10 '-8 M after 48 hrs by sulforhodamine B assay; settings: NCI-H522, 48 h, read-out: Activity
[2] = test system: HOP-92; assay: Growth inhibition of human HOP92 cells after 48 hrs by sulforhodamine B assay; settings: HOP-92, 48 h
How it was run: (§1)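 NCI 60-cell-line five-dose screen. Cells were plated at 5,000–40,000/well by doubling time and grown 24 h at 37 °C, 5% CO2. Time-zero plates were TCA-fixed. Drug from DMSO stock was tested at 0.01, 0.1, 1, 10 and 100 µM final for 48 h continuous exposure. Read-out was SRB at 515 nm. GI50 is the concentration giving 50% reduction in net protein increase versus untreated control.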

[3] = test system: UACC-62; assay: Growth inhibition of human UACC62 cells assessed as cell growth at 10 '-4 M after 48 hrs by sulforhodamine B assay; settings: UACC-62, 48 h, read-out: Activity
[4] = test system: NCI-H460; assay: Growth inhibition of human NCI-H460 cells assessed as cell growth at 10 '-6 M after 48 hrs by sulforhodamine B assay; settings: NCI-H460, 48 h, read-out: Activity
[5] = Growth inhibition of human EKVX cells assessed as cell growth at 10 '-8 M after 48 hrs by sulforhodamine B assay; settings: read-out: Activity
[6] = test system: COLO 205; assay: Growth inhibition of human COLO205 cells assessed as cell growth at 10 '-5 M after 48 hrs by sulforhodamine B assay; settings: COLO 205, 48 h, read-out: Activity
How it was run: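 In the same five-dose SRB screen (48 h, 37 °C, 5% CO2), percentage growth was computed at each concentration from time-zero (Tz), control (C) and treated (Ti) absorbances. The formula was [(Ti−Tz)/(C−Tz)]×100 when Ti ≥ Tz, or [(Ti−Tz)/Tz]×100 when Ti < Tz.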

[7] = test system: MDA-MB-468; assay: Growth inhibition of human MDA-MB-468 cells assessed as cell growth at 10 '-7 M after 48 hrs by sulforhodamine B assay; settings: MDA-MB-468, 48 h, read-out: Activity
[8] = test system: M14; assay: Growth inhibition of human M14 cells assessed as cell growth at 10 '-8 M after 48 hrs by sulforhodamine B assay; settings: M14, 48 h, read-out: Activity
[9] = test system: TK-10; assay: Growth inhibition of human TK10 cells assessed as cell growth at 10 '-8 M after 48 hrs by sulforhodamine B assay; settings: TK-10, 48 h, read-out: Activity
[10] = test system: SF-539; assay: Growth inhibition of human SF539 cells assessed as growth inhibition at 10 uM after 48 hrs by sulforhodamine B assay; settings: SF-539, 48 h, read-out: GI
[11] = Growth inhibition of human EKVX cells after 48 hrs by sulforhodamine B assay; how it was run: as §1
[12] = test system: SF-268; assay: Growth inhibition of human SF268 cells assessed as cell growth at 10 '-8 M after 48 hrs by sulforhodamine B assay; settings: SF-268, 48 h, read-out: Activity
[13] = test system: SR; assay: Growth inhibition of human SR cells assessed as cell growth at 10 '-8 M after 48 hrs by sulforhodamine B assay; settings: read-out: Activity
[14] = test system: SR; assay: Growth inhibition of human SR cells assessed as cell growth at 10 '-4 M after 48 hrs by sulforhodamine B assay; settings: read-out: Activity
[15] = test system: LOX IMVI; assay: Growth inhibition of human LOXIMVI cells assessed as growth inhibition at 10 uM after 48 hrs by sulforhodamine B assay; settings: read-out: GI
[16] = test system: HOP-62; assay: Growth inhibition of human HOP62 cells after 48 hrs by sulforhodamine B assay; settings: HOP-62, 48 h; how it was run: as §1
[17] = test system: SK-MEL-28; assay: Growth inhibition of human SK-MEL-28 cells assessed as growth inhibition at 10 uM after 48 hrs by sulforhodamine B assay; settings: SK-MEL-28, 48 h, read-out: GI
[18] = test system: A549; assay: Growth inhibition of human A549 cells after 48 hrs by sulforhodamine B assay; settings: A549, 48 h
How it was run: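 NCI 60-cell-line five-dose screen at 0.01, 0.1, 1, 10 and 100 µM final. Cells were plated at 5,000–40,000/well and grown 24 h at 37 °C, 5% CO2, then exposed to drug continuously for 48 h. Adherent cells were fixed with cold TCA (10% final) and stained with SRB; absorbance read at 515 nm. GI50 is the concentration where [(Ti-Tz)/(C-Tz)]×100 = 50, with Tz plates fixed at drug addition.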

[19] = Growth inhibition of human Hs 578T cells assessed as growth inhibition at 10 uM after 48 hrs by sulforhodamine B assay; settings: read-out: GI
[20] = test system: IGROV-1; assay: Growth inhibition of human IGROV1 cells assessed as cell growth at 10 '-8 M after 48 hrs by sulforhodamine B assay; settings: IGROV-1, 48 h, read-out: Activity
[21] = test system: MOLT-4; assay: Growth inhibition of human MOLT4 cells assessed as cell growth at 10 '-4 M after 48 hrs by sulforhodamine B assay; settings: MOLT-4, 48 h, read-out: Activity
[22] = test system: PC-3; assay: Growth inhibition of human PC3 cells after 48 hrs by sulforhodamine B assay; settings: PC-3, 48 h
[23] = test system: OVCAR-8; assay: Growth inhibition of human OVCAR8 cells after 48 hrs by sulforhodamine B assay; settings: OVCAR-8, 48 h
[24] = Growth inhibition of human EKVX cells assessed as cell growth at 10 '-5 M after 48 hrs by sulforhodamine B assay; settings: read-out: Activity
[25] = test system: OVCAR-3; assay: Growth inhibition of human OVCAR3 cells assessed as cell growth at 10 '-8 M after 48 hrs by sulforhodamine B assay; settings: OVCAR-3, 48 h, read-out: Activity
[26] = test system: SK-MEL-5; assay: Growth inhibition of human SK-MEL-5 cells assessed as growth inhibition at 10 uM after 48 hrs by sulforhodamine B assay; settings: SK-MEL-5, 48 h, read-out: GI
[27] = test system: RXF 393; assay: Growth inhibition of human RXF393 cells assessed as cell growth at 10 '-6 M after 48 hrs by sulforhodamine B assay; settings: RXF 393, 48 h, read-out: Activity
[28] = test system: A498; assay: Growth inhibition of human A498 cells assessed as growth inhibition at 10 uM after 48 hrs by sulforhodamine B assay; settings: A498, 48 h, read-out: GI
How it was run: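 Percent growth inhibition from the single 10^-5 M NCI-60 screen, reported as 100 minus growth percent. Growth percent was measured after 48 h drug exposure at 37 °C, 5% CO2, using TCA fixation, SRB staining and absorbance at 515 nm, against untreated controls and time-zero plates.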

[29] = read-out: LD50 (the source's name)

## Cc1cc(=O)oc2cc(OCCn3c(C)nn(-c4ccc(Cl)cc4)c3=O)ccc12
[1]
  growth at 0.01 µM: 100%
[2]
  GI50: 1610 nM
  TGI: > 1000 nM
[2]; [29]
  CC50: > 1000 nM
[3]
  growth at 100 µM: 30%
[4]
  growth at 1 µM: 83%
[5]
  growth at 0.01 µM: 96%
[6]
  growth at 10 µM: -14%
[7]
  growth at 0.1 µM: 90%
[8]
  growth at 0.01 µM: 101%
[9]
  growth at 0.01 µM: 94%
[10]
  inhibition of growth at 10 µM: 70.5%
[11]
  GI50: 1000 nM
  TGI: > 1000 nM
[11]; [29]
  CC50: > 1000 nM
[12]
  growth at 0.01 µM: 104%
[13]
  growth at 0.01 µM: 101%
[14]
  growth at 100 µM: -13%
[15]
  inhibition of growth at 10 µM: 52%
[16]
  GI50: 3050 nM
  TGI: 3290 nM
[16]; [29]
  CC50: > 1000 nM
[17]
  inhibition of growth at 10 µM: 59.2%
[18]
  GI50: 6070 nM
  TGI: > 1000 nM
[18]; [29]
  CC50: > 1000 nM
[19]
  inhibition of growth at 10 µM: 65.2%
[20]
  growth at 0.01 µM: 108%
[21]
  growth at 100 µM: 17%
[22]
  GI50: 8130 nM
  TGI: > 1000 nM
[22]; [29]
  CC50: > 1000 nM
[23]
  GI50: 5170 nM
  TGI: > 1000 nM
[23]; [29]
  CC50: > 1000 nM
[24]
  growth at 10 µM: 63%
[25]
  growth at 0.01 µM: 111%
[26]
  inhibition of growth at 10 µM: 89.2%
[27]
  growth at 1 µM: 75%
[28]
  inhibition of growth at 10 µM: 74.3%
